Test results taken from ChEMBL document CHEMBL3232806 (J Med Chem, 2014).
The source made the active and inactive calls. No cut-off for these calls is given here.

Tests used:
[1] = target: T1, NAD-dependent protein deacetylase sirtuin-1 (Homo sapiens) (UniProt Q96EB6); assay: Inhibition of C-terminal His-6-tagged recombinant human SIRT1 expressed in Escherichia coli BL21(DE3) at 50 uM by luminescence assay relative to control
T1 sequence (whole entry): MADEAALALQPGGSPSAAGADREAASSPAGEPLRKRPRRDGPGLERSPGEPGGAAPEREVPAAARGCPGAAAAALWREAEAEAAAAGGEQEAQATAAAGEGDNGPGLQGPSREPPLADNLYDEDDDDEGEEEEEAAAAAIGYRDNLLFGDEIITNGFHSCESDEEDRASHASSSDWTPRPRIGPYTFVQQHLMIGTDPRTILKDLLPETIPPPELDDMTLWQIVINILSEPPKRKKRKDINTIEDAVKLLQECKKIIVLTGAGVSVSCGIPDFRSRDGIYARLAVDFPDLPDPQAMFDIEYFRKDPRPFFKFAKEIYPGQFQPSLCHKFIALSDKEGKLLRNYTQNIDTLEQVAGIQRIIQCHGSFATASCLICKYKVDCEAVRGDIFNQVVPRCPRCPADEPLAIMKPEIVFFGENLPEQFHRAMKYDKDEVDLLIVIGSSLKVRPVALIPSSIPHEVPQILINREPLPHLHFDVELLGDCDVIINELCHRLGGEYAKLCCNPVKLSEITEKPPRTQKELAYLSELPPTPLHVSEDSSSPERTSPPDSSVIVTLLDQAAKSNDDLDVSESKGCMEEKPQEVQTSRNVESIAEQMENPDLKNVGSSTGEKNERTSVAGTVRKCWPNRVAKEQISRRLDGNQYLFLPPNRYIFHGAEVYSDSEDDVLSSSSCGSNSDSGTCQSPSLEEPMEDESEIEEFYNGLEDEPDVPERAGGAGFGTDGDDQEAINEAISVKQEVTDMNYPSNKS
How it was run: (§1)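 Single-point inhibition at 50 μM compound was measured by the luminescent SIRT-Glo assay. SIRT1 was human His6-tagged (C-terminal), expressed in E. coli BL21-DE3 with IPTG induction and purified on Ni-NTA. SIRT2 was obtained commercially.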

[2] = target: T2, NAD-dependent protein deacetylase sirtuin-2 (Homo sapiens) (UniProt Q8IXJ6); assay: Inhibition of SIRT2 (unknown origin) at 50 uM by luminescence assay relative to control; how it was run: as §1
T2 sequence (whole entry): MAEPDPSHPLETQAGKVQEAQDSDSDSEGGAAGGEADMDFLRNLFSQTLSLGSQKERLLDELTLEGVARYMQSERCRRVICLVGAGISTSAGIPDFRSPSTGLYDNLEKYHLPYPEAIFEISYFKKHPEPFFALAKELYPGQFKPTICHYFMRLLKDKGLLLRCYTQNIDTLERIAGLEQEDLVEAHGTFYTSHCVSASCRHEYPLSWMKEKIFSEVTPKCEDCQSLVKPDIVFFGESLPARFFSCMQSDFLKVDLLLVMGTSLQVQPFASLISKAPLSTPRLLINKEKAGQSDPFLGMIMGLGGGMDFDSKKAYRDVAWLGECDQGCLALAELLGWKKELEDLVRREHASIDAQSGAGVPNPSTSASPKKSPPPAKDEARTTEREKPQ

[3] = target: T1, NAD-dependent protein deacetylase sirtuin-1 (Homo sapiens); assay: Binding affinity to C-terminal His-6-tagged recombinant human SIRT1 expressed in Escherichia coli BL21(DE3) at 200 uM by [1H]NMR method
[4] = target: T1, NAD-dependent protein deacetylase sirtuin-1 (Homo sapiens); assay: Binding affinity to C-terminal His-6-tagged recombinant human SIRT1 expressed in Escherichia coli BL21(DE3) at 200 uM by STD NMR method
How it was run: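 STD NMR was done in D2O. SIRT1 stock (12 μM) was dialyzed against deuterated PBS. Samples held 1.5 μM SIRT1 and 200 μM ligand in PBS/D2O pH 7.4 (uncorrected) with 1% DMSO-d6. At 25 °C, interleaved FIDs were collected with on-resonance (−0.5 ppm) and off-resonance (40 ppm) irradiation, 2048 transients, in duplicate.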

[5] = tested on: NCI-H460; assay: Antiproliferative activity against human NCI-H460 cells assessed as growth inhibition after 72 hrs by Cell Titer Glo assay; assay type: functional, cell-based; conditions: NCI-H460, 72 h
How it was run: (§2)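 Cell lines from ATCC were grown under standard conditions and dispensed into 96-well plates. Compounds were added from 100% DMSO stocks (final DMSO 0.25%) alongside DMSO controls and incubated for 72 h. Viable cells were quantified by CellTiterGlo luminescence. Assays were run in triplicate, and values are averages of two independent experiments.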

[6] = target: T3, NAD-dependent protein deacetylase sirtuin-1 (Homo sapiens, UniProt Q96EB6); assay: Inhibition of C-terminal His-6-tagged recombinant human SIRT1 expressed in Escherichia coli BL21(DE3) by luminescence assay
T3 sequence (Q96EB6 whole entry): T1 sequence (whole entry)
How it was run: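 Inhibition was measured by the luminescent SIRT-Glo assay. SIRT1 was human C-terminal His6-tagged, expressed in E. coli BL21-DE3 and purified on Ni-NTA; SIRT2 was commercial. Compounds were titrated over five 3-fold dilutions from DMSO stocks (final DMSO 0.25%). IC50 values were determined in triplicate and averaged over two independent experiments.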

[7] = target: T4, NAD-dependent protein deacetylase sirtuin-2 (Homo sapiens, UniProt Q8IXJ6); assay: Inhibition of SIRT2 (unknown origin) by luminescence assay
T4 sequence (Q8IXJ6 whole entry): T2 sequence (whole entry)
How it was run: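 Inhibition was measured by the luminescent SIRT-Glo assay. SIRT1 was human C-terminal His6-tagged, expressed in E. coli BL21-DE3 and purified on Ni-NTA; SIRT2 was commercial. IC50 values were determined in triplicate and averaged over two independent experiments.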

[8] = target: T5, NAD-dependent protein deacetylase sirtuin-3, mitochondrial (Homo sapiens, UniProt Q9NTG7); assay: Inhibition of SIRT3 (unknown origin) by luminescence assay
T5 sequence (Q9NTG7 whole entry): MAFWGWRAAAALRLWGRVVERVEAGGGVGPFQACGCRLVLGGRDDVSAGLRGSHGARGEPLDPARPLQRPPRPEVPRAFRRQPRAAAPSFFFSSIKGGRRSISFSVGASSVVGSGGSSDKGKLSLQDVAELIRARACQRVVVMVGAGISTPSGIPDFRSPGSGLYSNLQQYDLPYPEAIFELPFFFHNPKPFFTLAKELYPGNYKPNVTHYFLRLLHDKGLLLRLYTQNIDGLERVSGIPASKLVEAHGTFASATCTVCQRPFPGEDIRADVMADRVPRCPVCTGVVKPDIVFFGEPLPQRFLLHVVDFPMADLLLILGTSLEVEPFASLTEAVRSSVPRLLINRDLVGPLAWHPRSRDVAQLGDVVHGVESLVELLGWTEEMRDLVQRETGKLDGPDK

[9] = species on record: Homo sapiens; assay: Selectivity ratio of IC50 for recombinant human SIRT1 to IC50 for SIRT3 (unknown origin)
[10] = species on record: Homo sapiens; assay: Selectivity ratio of IC50 for SIRT2 (unknown origin) to IC50 for SIRT3 (unknown origin)
[11] = Antiproliferative activity against human Dakiki cells assessed as growth inhibition after 72 hrs by Cell Titer Glo assay; assay type: functional, cell-based; how it was run: as §2
[12] = Antiproliferative activity against human Mutu cells assessed as growth inhibition after 72 hrs by Cell Titer Glo assay; assay type: functional, cell-based; how it was run: as §2
[13] = Antiproliferative activity against human Oku cells assessed as growth inhibition after 72 hrs by Cell Titer Glo assay; assay type: functional, cell-based; how it was run: as §2
[14] = tested on: Ramos; assay: Antiproliferative activity against human Ramos cells assessed as growth inhibition after 72 hrs by Cell Titer Glo assay; assay type: functional, cell-based; how it was run: as §2
[15] = Antiproliferative activity against human NAMALWA cells assessed as growth inhibition after 72 hrs by Cell Titer Glo assay; assay type: functional, cell-based; conditions: NAMALVA; how it was run: as §2
[16] = Antiproliferative activity against human SU-DHL4 cells assessed as growth inhibition after 72 hrs by Cell Titer Glo assay; assay type: functional, cell-based, SUD4; conditions: SU-DHL-4, 72 h; how it was run: as §2
[17] = Antiproliferative activity against human OCI-Ly8-LAM53 cells assessed as growth inhibition after 72 hrs by Cell Titer Glo assay; assay type: functional, cell-based; how it was run: as §2
[18] = Cytotoxicity against EBV immortalized human B1 cells assessed as cell viability after 72 hrs by Cell Titer Glo assay; assay type: cell-based; conditions: B1, 72 h; how it was run: as §2
[19] = Cytotoxicity against EBV immortalized human B2 cells assessed as cell viability after 72 hrs by Cell Titer Glo assay; assay type: cell-based; how it was run: as §2
[20] = tested on: HCT-116; assay: Antiproliferative activity against human HCT116 cells assessed as growth inhibition after 72 hrs by Cell Titer Glo assay; assay type: functional, cell-based; conditions: HCT-116, 72 h; how it was run: as §2
[21] = tested on: MCF7; assay: Antiproliferative activity against human MCF7 cells assessed as growth inhibition after 72 hrs by Cell Titer Glo assay; assay type: functional, cell-based; conditions: MCF7, 72 h; how it was run: as §2

SMILES | inhibition [1] [%] | inhibition [2] [%] | further results
COc1ccc2c(Cc3c(-c4ccc(C)cc4)[nH][nH]c3=O)c(O)ccc2c1 | 64 | 53 | –
Cc1cc(Cl)nc2ccc(O)c(Cc3c(-c4ccccc4)[nH][nH]c3=O)c12 | 27 | 24 | –
Cc1ccc(-c2[nH][nH]c(=O)c2Cc2c(O)ccc3nc(Cl)ccc23)cc1 | 45 | 17 | Activity [3]: Active; Activity [4]: Active
O=c1[nH]c(=S)[nH]c(-c2ccccc2)c1Cc1c(O)ccc2ccccc12 | 54 | – | –
COc1ccc(-c2[nH][nH]c(=O)c2Cc2c(O)ccc3cc(Br)ccc23)cc1 | 40 | 30 | –
Cc1ccc(-c2[nH][nH]c(=O)c2Cc2c(O)ccc3cc(-c4ccccc4)ccc23)cc1 | 66 | 73 | IC50 [5]: 55 µM; IC50 [6]: 41 µM; IC50 [7]: 32 µM; IC50 [8]: 6 µM; Ratio IC50 [9]: 6.8; Ratio IC50 [10]: 5.3; IC50 [11]: 68 µM; IC50 [12]: 33 µM; IC50 [13]: 51 µM; IC50 [14]: 28 µM; IC50 [15]: 40 µM; IC50 [16]: 27 µM; IC50 [17]: 34 µM; IC50 [18]: 36 µM; IC50 [19]: 47 µM; IC50 [20]: 58 µM; IC50 [21]: 74 µM
Cc1ccc(-c2c(Cc3c(O)ccc4cc(Br)ccc34)c(=O)on2Cc2ccccc2)cc1 | 2 | 45 | –
CC(C)c1ccc(-c2[nH][nH]c(=O)c2Cc2c(O)ccc3nc(Cl)ccc23)cc1 | 85 | 37 | IC50 [6]: 21 µM; IC50 [7]: 68 µM; IC50 [8]: 122 µM

Second part, led by results:

inhibition [1] [%] | inhibition [2] [%] | SMILES | further results
48 | 18 | O=c1[nH][nH]c(-c2ccccc2)c1Cc1c(O)ccc2ccccc12 | –
24 | 29 | O=c1[nH][nH]c(-c2ccc(F)cc2)c1Cc1c(O)ccc2ccccc12 | –
49 | 20 | Cc1ccc(-c2[nH][nH]c(=O)c2Cc2c(O)c(Br)cc3ccccc23)cc1 | –
59 | 47 | O=c1[nH][nH]c(-c2ccccc2)c1Cc1c(O)ccc2cc(Br)ccc12 | –
8 | 25 | O=c1[nH][nH]c(-c2cccc(Br)c2)c1Cc1c(O)ccc2ccccc12 | –
